Source: PubChem
Only a selection was taken, and hits are over-represented in it overall.
L major viab = Leishmania major promastigote growth inhibition; Leishmania major promastigotes, resazurin fluorescence viability; inhibition, % at 10 µM; actives 9% (n = 200,000); AID 1063; in the data active = inhibition above about 50%;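 also: promastigotes grown with compound for 44 hours at 28 °C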
CHOP inhibitor = blocks CHOP induction under ER stress | CHO-K1 CHOP-promoter luciferase, tunicamycin-induced, 15-18 h | inhibition, % at 10 µM | actives 3.8% (n = 220,000) | AID 2732;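 active = compounds that reduced the stress-induced luciferase reporter signal by more than about 70% of percent inhibition, limit read from the data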;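 also: 0% = tunicamycin plus vehicle and 100% = wells without tunicamycin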
XBP1 UPR activ = activators of adaptive arm of unfolded protein response (XBP1); CHO-XBP1 luciferase reporter, IRE1-XBP1 UPR activation, luminescence; percent of tunicamycin response, DMSO as zero; activation, % at 20 µM; actives 0.33% (n = 330,000);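 active = versus positive control, 20 µM dose yields 30% or more activation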;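 also: 100% = tunicamycin at 10 µg/mL and 0% = DMSO only wells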
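Material: CHO cell line with stable XBP1 luciferase reporter; schedule: 16-18 h cell attachment at 37 °C, then 6 h compound exposure; signal: glow luminescence from Steady-Glo reagent; medium: serum-containing F12 medium, 10% FBS; benchmarks: tunicamycin 10 µg/mL and vehicle-only wells; read-out: percent activation relative to tunicamycin reference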
T cruzi inh = T. cruzi replication inhibition; inhibition, % (test concentration not listed); actives 1.4% (n = 300,000); T. cruzi beta-gal in NIH3T3, luminescence, 90 h; AID 1885;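 active = mean inhibition across valid replicates above about 55%, limit read from the data; inconclusive = mean below that limit but half or more replicates reach it; inactive = mean below it, under half of replicates reach it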;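 also: signal also drops with host cell toxicity which is not excluded here; 0% = plate median of DMSO wells and 100% = zero luminescence signal; higher percent means less beta-gal luminescence so fewer parasites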
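Incubation – ≥90 h infection period, 3 h prior cell attachment · System – NIH/3T3 fibroblasts plus reporter T. cruzi · Doses – compound pinned at 50 nL/well, DMSO · Read-out basis – percent inhibition of parasite-derived β-gal signal · Signal – luminescent β-galactosidase signal after 60 min lysis · Also added – 5000 T. cruzi trypomastigotes/well · Medium – Low-serum DMEM with 2% FBS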
UPR CHOP act = apoptotic UPR (CHOP) activation; CHO-CHOP luciferase reporter, luminescence; percent of tunicamycin response over DMSO baseline; activation, % at 10 µM; actives 0.34% (n = 330,000);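 active = at 10 µM dose, activation of 40% or more, normalized to positive control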;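 also: 100% = tunicamycin at 10 µg/mL and 0% = DMSO alone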
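Dosing – one dose, 10 µM in 0.5% DMSO · System – CHO-CHOP cells, stable luciferase reporter of PERK-eIF2a-CHOP signalling · Input – 500 cells/well · Control set – tunicamycin 10 µg/mL final as positive, DMSO-only wells as negative · Timing – 6 h compound treatment, 37 °C · Measure – % activation vs tunicamycin · Technique – luminescence read with Steady-Glo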
Dynein cargo inh = dynein cargo transport inhibition; 3617.4 mouse cells, GR-EGFP nuclear translocation imaging; test concentration mostly 20 µM; stimulated with dexamethasone, 1 µM; active compounds read low; z-score, hits read low; actives 0.47% (n = 220,000); AID 1381;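 active = plate z-score of nuclear minus cytoplasmic receptor signal below a set negative limit, without overly bright fluorescence or cell loss, cut at about -3.5 in these data, passing the limit was not always enough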;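 also: z-score of nuclear minus cytoplasmic ring GR-EGFP intensity difference per well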
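Schedule: 48 h induction, then 1 h compound, then 30 min agonist, 37 °C. Buffer or medium: tetracycline-free induction medium containing charcoal-stripped FBS. Reagent: 1.0 µM final dexamethasone stimulus. Evaluation: nuclear versus cytoplasmic GR-EGFP signal, averaged per well. Signal: high-content fluorescence imaging after fixation.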
Numbers without * were called inactive; ? = inconclusive; . = not tested or not shown.

SMILES	L major viab	CHOP inhibitor	XBP1 UPR activ	T cruzi inh	UPR CHOP act	Dynein cargo inh
CCCCC(CCC(=O)O)(C(=O)OCC)c1csc(Nc2ccccc2)n1 (configuration not stated)	-7	28	-1	3	3	-0.0064
CC(C)[C@H](NC(=O)c1ccccc1)C(=O)OCC(=O)NCCC1=CCCCC1	59*	6	-1	-4	1	0.12
CC12CCC(=O)N1C(C(=O)Nc1cc(Cl)ccc1N1CCOCC1)CS2 (configuration not stated)	.	.	-3	7	1	.
O=C(Nc1cccc(-n2cccn2)c1)C1CCCN(Cc2ccccc2F)C1 (configuration not stated)	.	.	1	11	1	.
C/C(=N\Nc1ccc(C(F)(F)F)cn1)c1ccc(S(=O)(=O)NCc2ccco2)cc1	75*	50	1	33	4	0.56
CCn1c(CNc2nc3ccccc3n2C(C)C)nc2ccccc21	100*	32	1	-5	2	-0.44
O=C(CSc1nnc(-c2ccc(S(=O)(=O)N3CCCC3)cc2)o1)NCc1ccccc1	99*	9	-2	9	-1	1.9
Brc1ccc(-c2cn3nc4c(nc3n2)CCCC4)cc1	42	96*	-5	7	-4	2.5
Clc1ccc(OCCOCCOc2cccc3cccnc23)c(Br)c1	-5	30	-1	0	-2	0.3
CN(C(=S)NC(=O)C1CC1)c1ccc(O)cc1	.	.	-2	.	0	.
O=C(NCCCc1ccccc1)c1cc(COc2ccc(F)cc2Cl)on1	.	.	-5	22	-1	.
Cc1ccc(OCC(O)CN2CCN(c3ccccc3)CC2)cc1 (configuration not stated)	22	18	1	1	0	2.7
Cc1ccc(-c2oc3ccccc3c(=O)c2OCC(=O)O)cc1	2	3	-1	3	0	-0.44
CC1(C)CC(=O)C(C=Nc2ccccc2Sc2ccccc2)=C(O)C1	71*	42	-1	-10	24	-0.0058
OCC[C@H]1C[C@@H](O)[C@H](O)[C@]2(Cc3ccccc3CCO2)O1	.	.	1	.	-1	.
O=C(NCc1ccco1)C(c1ccco1)N(Cc1cccs1)C(=O)Cn1nnc2ccccc21 (configuration not stated)	4	-2	-1	-5	1	0.31
CCc1cc2c(SCc3nc4sc(C(C)=O)c(C)c4c(=O)[nH]3)ncnc2s1	.	22	-1	-9	0	-0.12
CCN(CC)CCCN(C(=O)c1cccc(C)c1)c1nc(-c2ccc(OC)cc2)cs1	.	.	-3	18	2	.
CC/C(=N\NC(=O)c1ccc2c(c1)OCO2)C12CC3CC(CC(C3)C1)C2	99*	77*	1	-8	1	-0.068
Cc1ccc(Cl)cc1Nc1nc(-c2sc(NC(=O)C(C)(C)C)nc2C)cs1	97*	19	0	-3	6	0.79
COc1ccc2cnn(-c3ccc(C)cc3)c(=O)c2c1OC	5	-34	1	-4	-1	-0.27
CS(=O)(=O)c1ccc(NC(=O)c2cccc(S(=O)(=O)N3CCN(Cc4ccccc4)CC3)c2)cc1	.	.	-4	22	2	.
C=CCc1ccccc1OCC(O)CN1CCN(c2ccccc2OC)CC1 (configuration not stated)	27	7	-4	7	-1	-0.48
Cc1nn(CCCC(=O)Nc2cc(Oc3ccc(F)cc3)cc([N+](=O)[O-])c2)c(C)c1[N+](=O)[O-]	100*	67	-2	47	2	0.61
O=C(O)c1ccccc1-c1ccccc1C(=O)NCc1ccccc1Cl	.	.	-4	-8	0	.
SMILES	L major viab	CHOP inhibitor	XBP1 UPR activ	T cruzi inh	UPR CHOP act	Dynein cargo inh
Cc1oc2c(c1C(=O)c1ccc(Cl)cc1)C(=O)C(=O)c1ccccc1-2	101*	-21	.	?	.	-1.9
Cc1nn(-c2ccc(N3CCOCC3)nn2)c(C)c1CCC(=O)NCc1ccccc1	.	.	-4	2	2	.
CCCCCCN1CC(O)=C(c2nc3ccccc3[nH]2)C1=N	24	84*	0	2	-1	-0.11
CCOC(=O)c1c(NC(=O)CSc2nnc(-c3c[nH]c4ccccc34)n2C)sc2c1CCCC2	51*	16	0	35	-1	-0.71
OC(COc1cccc2ccccc12)CN1CCN(c2ccccc2)CC1 (configuration not stated)	.	51	-3	-11	-2	-1.4
O=C(Cn1ncc2c1-c1ccccc1OC2)N1CCN(Cc2ccc3c(c2)OCO3)CC1	-5	77*	-2	21	-1	-0.66
CCOc1ccc(N=CC2=C(O)CC(c3ccco3)CC2=O)cc1 (configuration not stated)	50	26	1	-9	2	0.29
CCCCCCCn1c2c(c(=N)c3ccccc31)CCC2	100*	34	10	67*	11	-2.5
CC12CCC(C(=O)N(Cc3ccccc3)Cc3ccccc3)(OC1=O)C2(C)C (configuration not stated)	72*	37	-2	17	1	0.73
CCc1ccc(NC(=O)N(Cc2ccco2)C(C)c2cccs2)cc1 (configuration not stated)	70*	2	-3	14	-1	-1
O=C(NNC(=O)C1CCCC1)c1cc([N+](=O)[O-])cc([N+](=O)[O-])c1	.	.	2	.	-1	.
COc1ccccc1Nc1nc(-c2sc(NC(=O)c3cccc(Cl)c3)nc2C)cs1	10	-35	6	-13	4	-1.4
O=C(C[C@@H]1C/C=C\CCCC(=O)OC[C@@H]2CCCN2C1=O)N[C@@H](CO)Cc1ccccc1	.	.	-1	.	1	.
O=C(c1cc2sccc2n1Cc1ccc(F)cc1)N1CCCc2ccccc21	78*	27	-3	39	1	-0.54
Cc1ccc2c(c1)[C@H]1[C@H](CO2)[C@H](c2ccccc2)[C@]2(C)C(=O)NCC(=O)N12	.	.	-2	.	1	.
CN1CCN(C(=O)c2ccc(CN(c3ccccc3)S(=O)(=O)c3ccccc3)cc2)CC1	3	11	-3	-5	1	-0.6
O=C(CSc1ncnc2c1sc1ccccc12)Nc1ccc(Br)cc1	60*	44	0	-5	2	0.12
O=C(CSC1=NCCS1)Nc1nc2ccccc2s1	4	25	4	26	4	-0.51
CCCCCC(=O)Nc1ccc(C2C(=O)c3ccccc3C2=O)cc1	.	.	1	-10	4	.
O=C(/C=C/c1ccccc1)Nc1ccc(Cl)cn1	-1	-34	.	-88	.	0.38
COc1ccc(N2CCc3c(C)nc4c(OC)cc(OC)cc4c32)c(OC)c1	101*	48	-2	58*	-1	-0.05
CCOC(=O)c1c(CN(C)C)n(-c2ccccc2)c2cc(Br)c(OC)cc12	13	50	-2	36	2	-0.7
